Screening data: PubChem, several laboratories
NR3A LBD binder: binders of NR3A ligand-binding domain, primary screen, biophysical, differential scanning fluorimetry, uHTS; Glutamate receptor ionotropic, NMDA 3A (GRIN3A) ligand-binding domain; NR3A LBD differential scanning fluorimetry, Tm shift; 0% = protein alone, 100% = glycine-bound protein; Tm shift relative to glycine control, % at 25 µM; 2.5% of 340,000 active; AID 1259313, 2017;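 active = melting temperature shift of at least 10% of the positive control shift, at one fixed dose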
ADAM10 inh: human ADAM10 inhibitors, primary screen, biochemical, QFRET, HTS | inhibition, % at 7 µM | 0.62% of 370,000 active | recombinant ADAM10, EDANS/DABCYL FRET peptide cleavage, 3 h | Disintegrin and metalloproteinase domain-containing protein 10 (Homo sapiens), O14672;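 active = inhibition above a per-campaign cutoff equal to the mean of compounds falling between control-based bounds plus 3 SD, cut at about 20% in these data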;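 note: 0% = DMSO wells while the 100% control is not disclosed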
MT1-MMP act inh: blockers of MT1-MMP proenzyme processing, primary screen, HT1080 RFP-PRO-GFP cells, GFP/RFP fluorescence; 0.061% of 360,000 active; GFP/RFP ratio change, % at 20 µM; GFP/RFP ratio fluorescence, overnight; percent of plate control window, DMSO zero;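 active = GFP/RFP ratio change of at least 30% with cell ATP level not reduced by more than half and red fluorescence within 50% of control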
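Test system: HT1080 cells expressing an RFP-PRO-GFP fluorescent reporter construct / Compound dosing: single-point 20 µM compound, 1% DMSO / Schedule: cells overnight before dosing, compound overnight, 37 °C, 5% CO2 / Evaluation: GFP/RFP fluorescence ratio / Control set: DMSO and RFP-L50D-GFP cell wells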
MPTP block: mitochondrial permeability transition pore inhibitors, primary screen, biochemical, isolated mouse mitochondria, absorbance. Ca2+ swelling absorbance, 30 min. AID 602449, 2012. inhibition, % at 10 µM. 1.4% of 360,000 active;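 active = inhibition of 50% or more, scaled per plate between neutral and stimulator controls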;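 note: 0% = DMSO wells given calcium and 100% = 1 mM EGTA wells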
ADAM17 inh: ADAM17 inhibitors, primary screen, biochemical, QFRET. recombinant ADAM17, EDANS/DABCYL FRET peptide cleavage. inhibition, % at 6.95 µM. 0.83% of 370,000 active. AID 720648, 2013;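 active = inhibition above the mean of compounds lying between control limits plus 3 SD, set per campaign, cut at about 8.5% in these data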;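 note: 0% = DMSO-only wells as the low control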
Target sequence (P78536 215-824 limits assumed): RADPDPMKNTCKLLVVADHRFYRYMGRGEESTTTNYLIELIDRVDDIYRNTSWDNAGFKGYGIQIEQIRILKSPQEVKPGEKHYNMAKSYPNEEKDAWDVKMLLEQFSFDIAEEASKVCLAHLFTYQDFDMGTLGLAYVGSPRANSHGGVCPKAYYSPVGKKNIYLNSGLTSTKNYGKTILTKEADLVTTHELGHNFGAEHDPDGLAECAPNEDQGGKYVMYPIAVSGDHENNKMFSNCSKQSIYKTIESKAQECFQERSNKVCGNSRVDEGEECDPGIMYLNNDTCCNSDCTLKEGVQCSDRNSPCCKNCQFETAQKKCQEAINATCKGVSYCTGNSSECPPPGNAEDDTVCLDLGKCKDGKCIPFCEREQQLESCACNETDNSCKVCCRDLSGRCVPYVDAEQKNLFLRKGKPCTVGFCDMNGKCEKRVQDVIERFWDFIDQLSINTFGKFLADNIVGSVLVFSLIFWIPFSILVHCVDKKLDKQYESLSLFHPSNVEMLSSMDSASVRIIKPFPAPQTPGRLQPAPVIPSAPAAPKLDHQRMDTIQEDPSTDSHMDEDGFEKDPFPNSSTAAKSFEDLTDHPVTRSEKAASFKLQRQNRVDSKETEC
SKN-1 inh: suppressors of acrylamide-induced Pgst-4::GFP reporter in worms, primary screen, SKN-1 inhibitor project, whole organism, uHTS, GFP/RFP fluorescence ratio, strain VP596. 0.49% of 360,000 active. AID 624304, 2012. C. elegans VP596 Pgst-4::GFP/RFP ratio, 24 h. inhibition, % at 21.8 µM;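 active = interference check ratio from 0.5 to 1.5 plus GFP to RFP signal ratio inhibition reaching or exceeding a fixed threshold, cut at about 30% in these data, passing the limit was not always enough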
ADAM10 counter: ADAM10 inhibitors, counter-screen for ADAM17 exosite inhibitor project, biochemical, FRET, human ADAM10; 47% of 2,900 active; recombinant ADAM10, EDANS/DABCYL FRET peptide cleavage, 3 h; AID 743256, 2014; shares compounds with ADAM17 inh; inhibition, % at 6.95 µM;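 active = mean inhibition over the triplicate runs exceeds the activity threshold set in the earlier primary screen, cut at about 20% in these data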;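 note: 0% = DMSO wells and 100% = marimastat wells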
ADAM17 confirm: ADAM17 inhibitors, hit retest, confirmation, biochemical, QFRET peptide cleavage | shares compounds with ADAM17 inh | recombinant ADAM17, EDANS/DABCYL QFRET peptide cleavage | inhibition, % at 6.95 µM | 65% of 2,900 active | AID 743257, 2014;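 active = mean inhibition across replicates above the hit cutoff set in the primary screen, cut at about 8.5% in these data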;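 note: 0% = DMSO wells and 100% = marimastat wells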
Starred values were filed as active, the others as inactive. Shown are actives, neighbours in structure and some others; about 4.7% of the full set was active somewhere.

How did COC(=O)CN1C(=O)C2(OCCCO2)c2ccccc21 do in these assays?
NR3A LBD binder: 0.9; ADAM10 inh: -6.5; MT1-MMP act inh: 0.6; MPTP block: -2.2; ADAM17 inh: -4.7; SKN-1 inh: -7.2

What do the screens show for `Cc1c(C(=O)N(Cc2ccc(N(C)C)cc2)CC2CCCO2)oc2ccccc12` (configuration not stated)?
NR3A LBD binder: -3.6; ADAM10 inh: 11.0; MT1-MMP act inh: -3.6; MPTP block: -0.7; ADAM17 inh: 10.0*; SKN-1 inh: 1.1; ADAM10 counter: -5.5; ADAM17 confirm: 1.1

What do the screens show for `CC(C(=O)Nc1cccnc1)c1ccc([N+](=O)[O-])cc1` (configuration not stated)?
NR3A LBD binder: -1.1; ADAM10 inh: 7.3; MPTP block: -0.4; ADAM17 inh: -0.4; SKN-1 inh: 5.6

How did O=C(NC1=C(Nc2ccc(F)cc2)C(=O)c2ccccc2C1=O)c1ccc(Cl)cc1 do in these assays?
NR3A LBD binder: -8.3; ADAM10 inh: 3.3; MT1-MMP act inh: 8.7; MPTP block: 3.7; ADAM17 inh: 0.8; SKN-1 inh: 10.6

What do the screens show for `CCOC(=O)[C@]12CCC=C1N(Cc1cccc3ccccc13)C(=O)[C@H](CC(=O)NCc1cccc3ccccc13)C2`?
ADAM10 inh: -3.7; MT1-MMP act inh: 0.7; MPTP block: -0.8; ADAM17 inh: 3.9; SKN-1 inh: 8.7

Results for CCOC(=O)[C@]12CCCCC/C=C\1N(CCc1ccc(Cl)cc1)C(=O)[C@H]2CC(=O)NCc1ccc(C)o1 ?
ADAM10 inh: 4.8; ADAM17 inh: 9.4*; ADAM10 counter: 5.2; ADAM17 confirm: 3.4

Results for O=C(NC1(C(F)(F)F)NC(=O)N(CC2CCCCC2)C1=O)c1ccco1 (configuration not stated) ?
NR3A LBD binder: -8.7; ADAM10 inh: 1.9; MT1-MMP act inh: 6.8; MPTP block: -0.8; ADAM17 inh: 0.6; SKN-1 inh: 10.9

How did O=C1CC(Nc2ccc3ccccc3c2)C(=O)N1Cc1ccccc1 (configuration not stated) do in these assays?
NR3A LBD binder: -9.2; ADAM10 inh: 9.4; MT1-MMP act inh: -3.2; MPTP block: 2.2; ADAM17 inh: 10.0*; SKN-1 inh: 4.3; ADAM10 counter: 11.8; ADAM17 confirm: 11.1*

Results for CC1(C)CC(N2CCC(=O)N(C3CC(C)(C)NC(C)(C)C3)C2)CC(C)(C)N1 ?
NR3A LBD binder: -0.7; ADAM10 inh: 1.3; MT1-MMP act inh: -1.7; MPTP block: -4.5; ADAM17 inh: -2.2; SKN-1 inh: 9.9

Results for COc1c(C)cc(Br)cc1C(=O)Nc1ccc(S(N)(=O)=O)cc1 ?
NR3A LBD binder: -1.0; ADAM10 inh: 1.8; MT1-MMP act inh: -0.2; MPTP block: -0.1; ADAM17 inh: 0.0; SKN-1 inh: -1.6

Results for CC1CCC(NC(=O)C(NS(=O)(=O)c2cccc3nsnc23)C(C)C)CC1 (configuration not stated) ?
NR3A LBD binder: 0.1; ADAM10 inh: 0.6; MT1-MMP act inh: -5.0; MPTP block: -1.0; ADAM17 inh: 13.5*; SKN-1 inh: -1.9; ADAM10 counter: 5.0; ADAM17 confirm: 7.0
